Key:
Homo sapiens = species on record: Homo sapiens; experiment: In vitro microsomal stability in human liver microsomes (HLM); type: functional
Substance-K receptor = target: T1, Substance-K receptor (Oryctolagus cuniculus, UniProt P79218); experiment: Functional potency against Tachykinin receptor 2 (NK2) in rabbit pulmonary artery assay; details: read-out: pA2 (converted)
T1 sequence (P79218 whole entry): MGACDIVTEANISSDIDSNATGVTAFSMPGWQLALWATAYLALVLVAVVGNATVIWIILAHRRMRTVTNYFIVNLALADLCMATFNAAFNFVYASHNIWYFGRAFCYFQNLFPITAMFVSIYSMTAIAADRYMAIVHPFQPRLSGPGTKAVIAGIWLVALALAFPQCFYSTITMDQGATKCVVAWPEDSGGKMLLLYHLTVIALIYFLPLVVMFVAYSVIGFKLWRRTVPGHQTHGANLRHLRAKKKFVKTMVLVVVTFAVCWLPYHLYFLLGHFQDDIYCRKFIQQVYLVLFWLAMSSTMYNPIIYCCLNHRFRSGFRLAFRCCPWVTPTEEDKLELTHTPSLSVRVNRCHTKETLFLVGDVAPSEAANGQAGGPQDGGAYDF
Method in brief: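 Rabbit pulmonary artery preparation; antagonism of contractions evoked by the selective NK2 agonist [β-ala8]NKA(4–10); result expressed as pA2. Each determination n ≥ 2, every experiment run in triplicate.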

SMILES | Kb (Substance-K receptor) [nM] | half-life (Homo sapiens) [min]
NS(=O)(=O)N1CCN(C2CN(CCC3(c4ccc(Cl)c(Cl)c4)CCC(=O)N(CC4CC4)C3)C2)CC1 (stereo not drawn) | 1.26 | > 120
O=C1CCC(CCN2CC(N3C4CCC3CC(O)C4)C2)(c2ccc(Cl)c(Cl)c2)CN1Cc1ccccc1 (stereo not drawn) | 0.631 | 
O=C(O)C1CCN(C2CN(CCC3(c4ccc(Cl)c(Cl)c4)CCC(=O)N(CC4CC4)C3)C2)CC1 (stereo not drawn) | 0.398 | 
CN(CCO)C1CN(CCC2(c3ccc(Cl)c(Cl)c3)CCC(=O)N(Cc3ccccc3)C2)C1 (stereo not drawn) | 3.16 | 
CNS(=O)(=O)N1CCN(C2CN(CCC3(c4ccc(Cl)c(Cl)c4)CCC(=O)N(CC4CC4)C3)C2)CC1 (stereo not drawn) | 3.16 | 
O=C1CCC(CCN2CC(N3CCOCC3)C2)(c2ccc(Cl)c(Cl)c2)CN1C1CCCCC1 (stereo not drawn) | 0.126 | < 10
CC(=O)NC1(c2ccccc2)CCN(C2CN(CCC3(c4ccc(Cl)c(Cl)c4)CCC(=O)N(CC4CC4)C3)C2)CC1 (stereo not drawn) | 3.16 | 
NC(=O)N1CCN(C2CN(CCC3(c4ccc(Cl)c(Cl)c4)CCC(=O)N(CC4CC4)C3)C2)CC1 (stereo not drawn) | 5.01 | 
O=C1CCC(CCN2CC(N3CCNCC3)C2)(c2ccc(Cl)c(Cl)c2)CN1CC1CC1 (stereo not drawn) | 12.6 | 
CC(=O)NC1CCN(C2CN(CCC3(c4ccc(Cl)c(Cl)c4)CCC(=O)N(CC4CC4)C3)C2)CC1 (stereo not drawn) | 15.8 | 
CCOC1CCN(C2CN(CCC3(c4ccc(Cl)c(Cl)c4)CCC(=O)N(CC4CC4)C3)C2)CC1 (stereo not drawn) | 6.31 | 
CS(=O)(=O)N1CCN(C2CN(CCC3(c4ccc(Cl)c(Cl)c4)CCC(=O)N(CC4CC4)C3)C2)CC1 (stereo not drawn) | 3.16 | < 10
O=C1CCN(C2CN(CCC3(c4ccc(Cl)c(Cl)c4)CCC(=O)N(CC4CC4)C3)C2)CC1 (stereo not drawn) | 1.26 | 
O=C1CCC(CCN2CC(N3CCOC(c4ccccc4)C3)C2)(c2ccc(Cl)c(Cl)c2)CN1Cc1ccccc1 (stereo not drawn) | 10 | 
O=C1CC[C@](CCN2CC(N3CCOCC3)C2)(c2ccc(Cl)c(Cl)c2)CN1CC1CCCCC1 |  | 14
CS(=O)(=O)NC1CCN(C2CN(CCC3(c4ccc(Cl)c(Cl)c4)CCC(=O)N(CC4CC4)C3)C2)CC1 (stereo not drawn) | 10 | 
NC1CCN(C2CN(CCC3(c4ccc(Cl)c(Cl)c4)CCC(=O)N(CC4CC4)C3)C2)CC1 (stereo not drawn) | 2 | 30
O=C1CCC(CCN2CCC(O)(c3ccccc3)CC2)(c2ccc(Cl)c(Cl)c2)CN1Cc1ccccc1 (stereo not drawn) | 1.26 | 30
O=C1CCC(CCN2CC(N3CCC(O)CC3)C2)(c2ccc(Cl)c(Cl)c2)CN1CC1CC1 (stereo not drawn) | 1.58 | 
CN(CC(CCN1CCC(O)(c2ccccc2)CC1)c1ccc(Cl)c(Cl)c1)C(=O)c1ccccc1 (stereo not drawn) | 0.316 | < 10
CN(C)S(=O)(=O)N1CCN(C2CN(CCC3(c4ccc(Cl)c(Cl)c4)CCC(=O)N(CC4CC4)C3)C2)CC1 (stereo not drawn) | 10 | 

More lines, main results first:

Kb (Substance-K receptor) [nM] | SMILES | half-life (Homo sapiens) [min]
5.01 | O=C1CCC(CCN2CC(N3CCNCC3)C2)(c2ccc(Cl)c(Cl)c2)CN1Cc1ccccc1 (stereo not drawn) | 
6.31 | Cc1ccc(CN2CC(CCN3CC(N4CCOCC4)C3)(c3ccc(Cl)c(Cl)c3)CCC2=O)cc1 (stereo not drawn) | 
1.26 | O=C1CCC(CCN2CC(N3CCOCC3)C2)(c2ccc(Cl)c(Cl)c2)CN1CC1CCCCC1 (stereo not drawn) | 70
0.501 | O=C1CCC(CCN2CC(N3CCOCC3)C2)(c2ccc(Cl)c(Cl)c2)CN1Cc1ccccc1 (stereo not drawn) | 70
100 | O=C1CCC(CCN2CC(N3CCOCC3)C2)(c2ccc(Cl)c(Cl)c2)CN1Cc1ccncc1 (stereo not drawn) | 
20 | O=C1CCC(CCN2CC(N3CCOCC3)C2)(c2ccc(Cl)c(Cl)c2)CN1Cc1ccc(F)cc1 (stereo not drawn) | 
2 | O=C1CCC(CCN2CC(N3CCC(O)C3)C2)(c2ccc(Cl)c(Cl)c2)CN1Cc1ccccc1 (stereo not drawn) | 
631 | O=C1CC[C@@](CCN2CC(N3CCOCC3)C2)(c2ccc(Cl)c(Cl)c2)CN1CC1CCCCC1 | 84
0.501 | Cc1ccccc1CN1CC(CCN2CC(N3CCOCC3)C2)(c2ccc(Cl)c(Cl)c2)CCC1=O (stereo not drawn) | 
0.631 | O=C1CCC(CCN2CC(N3CC[S+]([O-])CC3)C2)(c2ccc(Cl)c(Cl)c2)CN1Cc1ccccc1 (stereo not drawn) | 
7.94 | O=C1CCC(CCN2CC(N3CCOCC3)C2)(c2ccc(Cl)c(Cl)c2)CN1CC1CC1 (stereo not drawn) | 120
2 | O=C1CCC(CCN2CC(N3CCCC(O)C3)C2)(c2ccc(Cl)c(Cl)c2)CN1Cc1ccccc1 (stereo not drawn) | 
2.51 | O=C1CCC(CCN2CC(N3CCOCC3=O)C2)(c2ccc(Cl)c(Cl)c2)CN1Cc1ccccc1 (stereo not drawn) | 
> 10000 | O=C1CCC(CCN2CC(N3CCOCC3)C2)(c2ccc(Cl)c(Cl)c2)CN1 (stereo not drawn) | 
1.58 | CC(=O)N1CCN(C2CN(CCC3(c4ccc(Cl)c(Cl)c4)CCC(=O)N(Cc4ccccc4)C3)C2)CC1 (stereo not drawn) | 
0.631 | CS(=O)(=O)N1CCN(C2CN(CCC3(c4ccc(Cl)c(Cl)c4)CCC(=O)N(Cc4ccccc4)C3)C2)CC1 (stereo not drawn) | 
1 | O=C1CCC(CCN2CC(N3CCSCC3)C2)(c2ccc(Cl)c(Cl)c2)CN1Cc1ccccc1 (stereo not drawn) | 
15.8 | CN1CCN(C2CN(CCC3(c4ccc(Cl)c(Cl)c4)CCC(=O)N(Cc4ccccc4)C3)C2)CC1 (stereo not drawn) | 
1.26 | O=C1CCC(CCN2CC(N3CCS(=O)(=O)CC3)C2)(c2ccc(Cl)c(Cl)c2)CN1Cc1ccccc1 (stereo not drawn) | 
2.51 | Cc1cccc(CN2CC(CCN3CC(N4CCOCC4)C3)(c3ccc(Cl)c(Cl)c3)CCC2=O)c1 (stereo not drawn) | 
0.0794 | O=C1CCC(CCN2CC(N3CCC(O)CC3)C2)(c2ccc(Cl)c(Cl)c2)CN1Cc1ccccc1 (stereo not drawn) | 
2 | O=C1CCC(CCN2CC(N3CCCOCC3)C2)(c2ccc(Cl)c(Cl)c2)CN1Cc1ccccc1 (stereo not drawn) | 

Source: ChEMBL document CHEMBL1135664, “Structure-activity relationships of 1-alkyl-5-(3,4-dichlorophenyl)- 5-[2-[(3-substituted)-1-azetidinyl]ethyl]-2-piperidones. 1. Selective antagonists of the neurokinin-2 receptor” (J Med Chem, 2002)
